Assay [1] relates to J774. Kind of assay: Antiinflammatory activity against mouse J774 cells assessed as inhibition of LPS-induced MCP-1 production at 10 uM after 24 hrs by ELISA. The assay is classed as functional. Conditions: J774, 24 h. In a few lines: (§1)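 J774 macrophages were grown 72 h to confluence, then exposed to LPS with compound at 10 μM in fresh medium for 24 h. IL-6 and MCP-1 in the culture medium were quantified by ELISA. n = 4, mean ± SEM relative to LPS-only cells.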

Assay [2] relates to J774. Kind of assay: Antiinflammatory activity against mouse J774 cells assessed as inhibition of LPS-induced nitric oxide production at 10 uM by Griess assay. It counts as functional. In outline: (§2)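 Confluent J774 monolayers were treated with LPS plus compound at 10 μM in fresh medium, 24 h. NO was read as accumulated nitrite in the medium by Griess reaction. n = 4, mean ± SEM versus cells cultured with LPS only.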
(Nitrite, measured by Griess reagent, commonly stands in for NO production.)

In assay [3] the test system is J774. Briefly: Antiinflammatory activity against mouse J774 cells assessed as inhibition of LPS-induced IL-6 production at 10 uM after 24 hrs by ELISA. The assay is classed as functional. Conditions: J774, 24 h. In outline:
as §1

The subject of assay [4] is J774. Kind of assay: Antiinflammatory activity against mouse J774 cells assessed as inhibition of LPS-induced iNOS expression at 10 uM after 24 hrs by Western blot analysis. The assay is classed as functional, cell-based. In outline:
(§3)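 Murine J774 macrophages were grown 72 h to confluence in DMEM with 10% heat-inactivated FBS at 37 °C, 5% CO2. Compound was added in fresh medium with LPS for 24 h. Cells were lysed, and 20 μg protein was immunoblotted for COX-2 or iNOS with actin as the loading control, detected by chemiluminescence. n = 4, mean ± SEM versus LPS alone.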
On the technique in general: A western blot detects proteins with antibodies after separation by electrophoresis.

For assay [5], the system named is J774. Kind of assay: Antiinflammatory activity against mouse J774 cells assessed as inhibition of LPS-induced COX-2 expression at 10 uM after 24 hrs by Western blot analysis. It counts as functional. The note with it: J774, 24 h. In outline:
as §3

Assay [6] has as its system J774. Kind of assay: Antiinflammatory activity against mouse J774 cells assessed as inhibition of LPS-induced MCP-1 production measured as remaining MCP-1 levels at 10 uM after 24 hrs by ELISA. It counts as functional. In a few lines:
as §1

The test system of assay [7] is J774. Kind of assay: Downregulation of LPS-induced iNOS expression in mouse J774 cells at 0.3 to 10 uM after 24 hrs by Western blot analysis. It counts as functional, cell-based. In a few lines: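 Dose–response was run in LPS-activated J774 macrophages over 24 h, with iNOS protein detected by Western blot and actin as the loading control.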
Assay [8] deals with J774. Briefly: Antiinflammatory activity against mouse J774 cells assessed as inhibition of LPS-induced IL-6 production measured as remaining IL-6 levels at 10 uM after 24 hrs by ELISA. The assay is classed as functional. In outline: as §1
For orientation: An ELISA detects its analyte on a solid surface through an enzyme-linked reagent.

The test system of assay [9] is J774. Briefly: Antiinflammatory activity against mouse J774 cells assessed as inhibition of LPS-induced COX-2 expression measured as remaining protein levels at 10 uM after 24 hrs by Western blot analysis. The assay is classed as functional. In outline: as §3
In assay [10] the test system is J774. Briefly: Downregulation of LPS-induced IL-6 mRNA levels in mouse J774 cells after 6 hrs by qRT-PCR method. It counts as functional, cell-based. In a few lines: (§4)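 Activated J774 cells received compound at 10 μM alongside LPS. At 3, 6 or 24 h, total RNA was extracted and iNOS, IL-6 or MCP-1 mRNA was measured by TaqMan quantitative RT-PCR (40 cycles, 95 °C/60 °C) in duplicate. Levels came from a standard curve and were normalized to GAPDH. n = 4 versus LPS only.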

Assay [11] deals with J774. Briefly: Downregulation of LPS-induced MCP-1 expression in mouse J774 cells at 0.3 to 10 uM after 24 hrs by ELISA. It counts as functional, cell-based. In a few lines: (§5)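 LPS-stimulated J774 cells were incubated 24 h with compound at 0.3–10 μM. IL-6 and MCP-1 concentrations in the medium were determined by ELISA. Mean + SEM, n = 4, compared with LPS alone.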
Assay [12] concerns J774. Kind of assay: Downregulation of LPS-induced IL-6 expression in mouse J774 cells at 0.3 to 10 uM after 24 hrs by ELISA. The assay is classed as functional, cell-based. In a few lines: as §5
The subject of assay [13] is J774. Briefly: Downregulation of LPS-induced iNOS mRNA levels in mouse J774 cells after 6 to 24 hrs by qRT-PCR method. It counts as functional, cell-based. In outline: as §4
The test system of assay [14] is J774. Briefly: Downregulation of LPS-induced MCP-1 mRNA levels in mouse J774 cells after 3 to 6 hrs by qRT-PCR method. It counts as functional, cell-based. In outline:
as §4

Assay [15] has as its system Mus musculus. Kind of assay: Antiinflammatory activity in C57BL/6NCrl mouse assessed as inhibition of carrageenan-induced paw edema at 10 mg/kg, ip administered 2 hrs prior to carrageenan challenge measured after 3 hrs by plethysmometry. It counts as functional. In outline:
(§6)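 Eight-week-old male mice were dosed ip with compound (10 mg/kg), dexamethasone (2 mg/kg) or PBS-8% DMSO vehicle 2 h before carrageenan. Under medetomidine/ketamine anesthesia, 45 μL of 1.5% λ-carrageenan in saline was given intradermally into one hindpaw, with saline in the contralateral paw. Paw volume was measured by plethysmometer before and at 3 and 6 h. n = 6–12.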

Assay [16] concerns J774. Briefly: Antiinflammatory activity in mouse J774 cells assessed as inhibition of LPS-induced iNOS expression measured as remaining protein levels at 10 uM after 24 hrs by Western blot analysis. It counts as functional. In outline:
as §3

Assay [17] concerns Mus musculus. Briefly: Antiinflammatory activity in C57BL/6NCrl mouse assessed as inhibition of carrageenan-induced paw edema at 10 mg/kg, ip administered 2 hrs prior to carrageenan challenge measured after 6 hrs by plethysmometry. It counts as functional. In outline: as §6
Assay [18] relates to J774. Briefly: Antiinflammatory activity in mouse J774 cells assessed as inhibition of LPS-induced nitric oxide production measured as remaining nitric oxide levels at 10 uM by Griess assay. The assay is classed as functional. In outline:
as §2

As a reminder, the inhibition is the drop in the measured response relative to a control, in per cent. A word on the inhibition in vivo: it is the relative decrease from the control value, in per cent.

Activity calls are given as the source filed them. The rule behind the calls is not given here.

For `C[C@@H]1C[C@H]2[C@@H]3CCC4=CC(=O)C=C[C@]4(C)[C@@]3(F)[C@@H](O)C[C@]2(C)[C@@]1(O)C(=O)CO` [DEXAMETHASONE], the inhibition at 10 µM in the assay with J774 [1] was 38%; with J774 [2], 85%; in the assay on J774 [3], 86%; with J774 [5], 90%. Besides, in the assay on J774 [4], the inhibition entry was “Active”.

As for `C=C(C)[C@@H]1CC[C@]2(C(=O)O)CC[C@]3(C)[C@H](CC[C@@H]4[C@@]5(C)Cc6c[nH]nc6C(C)(C)[C@@H]5CC[C@]43C)[C@@H]12`, the Activity in the assay with J774 [6] is recorded as 28%; in the assay on J774 [9], 58.2%; in the assay on J774 [16] it was 27.5%. The result in the assay on J774 [7], with J774 [10], in the assay on J774 [11], with J774 [12], with J774 [13] and in the assay on J774 [14] was Active. Moreover, in the assay with J774 [8], the “Remaining IL-6 level (% of LPS-only)” value is reported as 39.5%. Moreover, the results for the inhibition in vivo at 10 mg/kg in the assay on Mus musculus [15] and in the assay with Mus musculus [17] were 27% and 44%, respectively. The “Remaining nitric oxide level (% of LPS-only control)” value in the assay on J774 [18] turned out to be 53.3%.

The values are drawn from ChEMBL document CHEMBL3797069, “Betulin Derivatives Effectively Suppress Inflammation in Vitro and in Vivo” (J Nat Prod, 2016).
